Test results: ChEMBL document CHEMBL1152670, “Synthesis and in vitro evaluation of aspartate transcarbamoylase inhibitors” (Bioorg Med Chem, 2009)
Active and inactive are the calls of the source. The calls are words filed in the database; no cut-off is given here.

Assays:
[1] = system: Escherichia coli; assay: Inhibition of histidine-tagged Escherichia coli ATCase catalytic domain assessed as N-carbamoyl-L-aspartate formation at 0.5 to 6 uM by colorimetric assay
Outline: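 E. coli His-tagged C3 ATCase catalytic subunit (75 ng/mL), purified from strain/plasmid pEK17/EK1104, run at room temperature in 0.1 M Tris-acetate pH 8.3 with 10 mM L-aspartate. N-carbamoyl-L-aspartate formation read colorimetrically. […] Ki and inhibition mode derived from these kinetics.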

[2] = Inhibition of histidine-tagged Escherichia coli ATCase catalytic domain assessed as N-carbamoyl-L-aspartate formation by colorimetric assay
Outline: (§1)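 E. coli His-tagged C3 (catalytic subunit) ATCase, purified from pEK17/EK1104, at 75 ng/mL. Assay at room temperature in 0.1 M Tris-acetate pH 8.3 with 10 mM L-aspartate. […] N-carbamoyl-L-aspartate formation was read colorimetrically. Ki and inhibition mode were taken from the kinetics.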

[3] = system: Escherichia coli; assay: Ratio of compound Ki to N-phosphonacetyl-L-aspartate Ki for histidine-tagged Escherichia coli ATCase catalytic domain
[4] = Uncompetitive inhibition of histidine-tagged Escherichia coli ATCase catalytic domain assessed as N-carbamoyl-L-aspartate formation by colorimetric assay; outline: as §1
[5] = system: Escherichia coli; assay: Ratio of compound Ki to (2S)-2-(2-(hydroxy(hydroxymethyl)phosphoryl)acetamido)succinic acid Ki for histidine-tagged Escherichia coli ATCase catalytic domain

Structure (SMILES) | Ki ([2]; read-out: Ki) | Ratio Ki [3] | other results
O=C(O)CC(=O)N[C@@H](CC(=O)O)C(=O)O | – | – | inhibition [1]: inactive
O=C(O)C[C@@H](C(=O)O)N1CP(=O)(O)CC1=O | – | – | Ki [2]: Not Active
O=C(O)C[C@H](NC(=O)COP(=O)(O)O)C(=O)O | 0.21 µM | 13 | –
O=C(O)CCC(=O)N[C@@H](CC(=O)O)C(=O)O | – | – | inhibition [1]: inactive
O=C(O)C[C@H](NC(=O)OCP(=O)(O)O)C(=O)O | – | – | Ki [2]: Not Active
O=C(O)C[C@H](NC(=O)C[PH](=O)O)C(=O)O | 0.42 µM | 26 | –
O=C(O)C[C@H](NC(=O)CC(C(=O)O)C(=O)O)C(=O)O | – | – | inhibition [1]: inactive
O=C(O)C[C@H](NC(=O)CP(=O)(O)O)C(=O)O [PALA] | 0.016 µM | – | –
O=C(O)C[C@@H](C(=O)O)N1CCP(=O)(O)CC1=O | 1 µM | 63 | –
O=C(O)C[C@H](NC(=O)CP(=O)(O)CC(=O)O)C(=O)O | 3.6 µM | 225 | –
O=C(O)C[C@@H](C(=O)O)N1CCP(=O)(O)CC1 | – | – | Ki [2]: Not Active
O=C(O)C[C@H](NC(=O)NCP(=O)(O)O)C(=O)O | 2.1 µM | 131 | –
O=C(O)C[C@H](NC(=O)C[PH](=O)CO)C(=O)O (some centres not stated) | 0.19 µM | 12 | –
O=C(O)C[C@H](NC(=O)CP(=O)(O)CCO)C(=O)O | – | 156 | Ki [4]: 2.5 µM; Ratio Ki [5]: 13
